Test results: the EternaBench riboswitch data

Tested on: MS2 coat protein
Assay: apparent Kd, MS2 coat protein; higher = weaker binding; RNA-MaP array; theophylline 2 mM where present
Method in brief: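 Green signal from SNAP-549-labelled MS2 coat protein was normalised to red-channel RNA signal and to the median Fmax of control clusters. The protein was titrated from 0.7 or 1.5 nM, doubling to 3 µM, without and then with constant ligand, over designs transcribed by stalled E. coli RNA polymerase on Illumina sequencing-chip clusters, in 100 mM Tris-HCl pH 7.5, 80 mM KCl, 4 mM MgCl2, BSA, DTT, yeast tRNA and Tween-20. The apparent Kd is the median of filtered per-cluster binding-curve fits.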

[1] = designed as: ON switch for theophylline, no ligand
[2] = ligand present: theophylline, designed as: ON switch for theophylline
[3] = designed as: OFF switch for theophylline, no ligand
[4] = ligand present: theophylline, designed as: OFF switch for theophylline

Sequence | apparent Kd [1] [nM] | apparent Kd [2] [nM] | apparent Kd [3] [nM] | apparent Kd [4] [nM]
AACCGAGGCUAUCCUCUAAGACUAUGUGAUACCAGAAUAAUUUUAUUCCCUUGGCAGCAUGACAUGAGGAUCACCCAUGUCUCUU | 27.8 | 32.3 | – | –
GCGAUACAUGAGGAUCACCCAUGUGCAGAUACCAGAGGUGCAUGCCUCCCUUGGCAGCUGCGACGCUCUGGCAUCUUGUGGGAUG | 69.1 | 71 | – | –
AUCCUUAAUAGGGUAAAUGGAUAAAGUGAUACCAGUCAAAUACAAGACCCUUGGCAGCACAAGGACAUGAGGAUCACCCAUGUCA | 20.5 | 14.7 | – | –
UGGUACAUGAGGAUCACCCAUGUGCCGGAUACCAGAGAGCCGGCUCUCCCUUGGCAGCUGGCGCGACAUGAGGAUCACCCAUGUG | – | – | 25.2 | 38.4
UAUCUUGCGGGCGCCCGCAAGGUUGCGGAUACCAGCGAGAUAAAUCGCCCUUGGCAGCCGAACAUGAGGAUCACCCAUGUCGGAC | 9.99 | 12.7 | – | –
AGGAAACAACAUGAGGAUCACCCAUGUGAUACCAGUCAAAUAAAAGACCCUUGGCAGCACACAUGACAUGAGGAUCACCCAUGUA | 31.9 | 77 | – | –
AAAUAAAUAACUGAUACCAGUGUACUGACAUGAGGAUCACCCAUGUUGGGUUUGGUUGUACACCCUUGGCAGCAGAAAUAUAAAA | – | – | 15.9 | 29.8
CGGUUUGUGAUGGAUACCAGCAGAGUGACUGUUUAUCCUGACAUGAGGAUCACCCAUGUGUGCCCUUGGCAGCUGUUGUGGGCUG | – | – | 80.4 | 80.8
CAUACUUUAGUAUGUAAUGUGGACAGUGAUACCAGAUACGAAAGUAUCCCUUGGCAGCACAACAUGAGGAUCACCCAUGUAUUUU | 19.4 | – | – | –
GAUGAACUAUUUGAUACCAGACUACAUGAGGAUCACCCAUGUGCGCGUCGUCCUCUGCCAGUCCCUUGGCAGCAAAUAGUUUAUC | – | – | 101 | 127
GGCUGUUGCGAUUUGAAGCGGCAGCGUGAUACCAGAUGUAAGAGCGUCCCUUGGCAGCACGUUUACAUGAGGAUCACCCAUGUCA | 106 | 60 | – | –
UUAUUUAUAAUUGAUACCAGUUUAAUGGCCGCAAAUCCUGACAUGAGGAUCACCCAUGUAAGCCCUUGGCAGCGGUUAUGGGUUU | – | – | 21 | 21.1
AAUAACAUGAGGAUCACCCAUGUAAAAGAUACCAGAUGCAUGAUGAUCCCUUGGCAGCUUAACGCUGAUUGGAAACAAUCAGCGA | 39 | 37.6 | – | –
GAUGAACUAUAUGAUACCAGACAACAUGAGGAUCACCCAUGUGUAAGUCGUCCUCUGCCUGUCCCUUGGCAGCGUAUAGUUUAUC | – | – | 47.6 | 84
AGCCCUGUGCUAGAUACCAGCUACAUGAGGAUCACCCAUGUGCGUCAAGACUGACUGUGUAGCCCUUGGCAGCUACUCGCAUGUA | – | – | 12.6 | 23
UUAUUUAUAAUGGAUACCAGUUUAAUGGCCGCAAAUCCUGACAUGAGGAUCACCCAUGUAAGCCCUUGGCAGCUGUUAUGGGUUU | – | – | 34.8 | 41.3
AACUAAUCACAUGAGGAUCACCCAUGUGAUACCAGCUAAUCCCAAAGCCCUUGGCAGCACCUUUGGGUCCCGGUGUGUUUGAACA | – | – | 9.6 | 21.9
AUAAUGGGUAUCGGAUUAUCAUGGAAUGAUACCAGAUACUUAGAUAUCCCUUGGCAGCAUGAGGACAUGAGGAUCACCCAUGUAU | – | – | 46.4 | 118
AGUAAUCUAUCAGAUACCAGACCCUCUUUAACAUGAGGAUCACCCAUGUCUAUGUUCUACGUCCCUUGGCAGCUGUAAAUGAUAA | 45.9 | 20.9 | – | –
AAUAACAUGAGGAUCACCCAUGUAAAAGAUACCAGAGUGAUGAUCCUCCCUUGGCAGCUUAAUAACGCUAUCGGAAACGAUAGCG | 69.2 | 105 | – | –
ACAACAUGAGGCGAUACCAGAGGCAACAUGAGGAUCACCCAUGUUCACCCAUGUGAUCACCUCCCUUGGCAGCGCACAUGAGGAU | 12.4 | 30 | – | –

Sequence | apparent Kd [1] [nM] | apparent Kd [2] [nM] | apparent Kd [3] [nM] | apparent Kd [4] [nM]
AUCGUACCUGAUGAUACCAGCAAGUGAUCAUAACAUGAGGAUCACCCAUGUAAUCAGUGAUGCCCUUGGCAGCAUAAUCGAUACA | 178 | 140 | – | –
UGACAUUGCUCAGAUACCAGACAUGAGGAUCACCCAUGUGCCAAAACGUACUAAAUAAAUGUCCCUUGGCAGCUGAGCAAUGUCU | – | – | 12.6 | 126
AUAAUGGGUUUCGGACUAUCAUGGAAUGAUACCAGAUACUUAGAAAUCCCUUGGCAGCAUGAGGACAUGAGGAUCACCCAUGUAU | – | – | 57.9 | 61.5
GGCCGAUGGUGCGAUACCAGCUUGAGUGUACUGGCCAGGUACAUGAGGAUCACCCAUGUAAGCCCUUGGCAGCGCGUCAGAGGCC | – | – | – | 35.8
UUAUGAUGUUCCGAUACCAGCCAUGUGGUUCUAACUUAACAUGAGGAUCACCCAUGUACCGGCCCUUGGCAGCGGAUGUGGAUUA | 11.2 | 17 | – | –
UGACAUUGCUCAGAUACCAGACAUGAGGAUCACCCAUGUACCAAGGUACCCGAAAGGAAUGUCCCUUGGCAGCUGAGCAAUGUCU | – | – | 9.93 | 21.6
AGCGCAGGUCCUGAUACCAGAGACAUGAGGAUCACCCAUGUCCGAUGGUCCUGCCUCAGGCUCCCUUGGCAGCAGGGCUUGUGCU | – | – | 10.3 | 20.4
ACAUGAGGAUCACCCAUGUGCAGAACGGAUACCAGCGUCCUGGUACGCCCUUGGCAGCCGGACAUGAGGAUCACCCAUGUGUGGA | – | – | 93.1 | 406
ACGAUACGACAUGAGGAUCACCCAUGUGAUACCAGCGUGGAAACACGCCCUUGGCAGCACAAAUACUCCAGAAACGUAUCGAAAA | – | – | 239 | 389
AAUGCUGCCAAGGAUUCCUCAUGAGCAGAUACCAGCUAGGAAACUAGCCCUUGGCAGCUGCAACAUGAGGAUCACCCAUGUAAUA | – | – | 38.5 | 26.3
AGAUAACAUGGUUUAAUAAGUUAAACUGAUACCAGUGUAUAUAAUCACCCUUGGCAGCAGCAACAUGAGGAUCACCCAUGUAAUA | 17.2 | 21.9 | – | –
AGUACUCGAACGGAUACCAGCCGGACAUGAGGAUCACCCAUGUCCUACCUCUGUUCGGUUGGCCCUUGGCAGCCGUUCGUGUACA | 99.4 | 93.3 | – | –
GAAUAUUACAUGAGGAUCACCCAUGUAGAUACCAGCCUUGAUUGUGGCCCUUGGCAGCUACGCCGUGAAUGCCUCAGUUGCUUAC | – | – | 90.7 | 31.5
UGGUACAUGAGGAUCACCCAUGUUCCAGAUACCAGAUACCCGGUUAUCCCUUGGCAGCUGGUGGUACAUGAGGAUCACCCAUGUG | – | – | 36.1 | 86.7
UGUAUGUGAUUUGAUACCAGACCAACUGGUAAUACAUGAGGAUCACCCAUGUAGAUUUGGGUCCCUUGGCAGCAAAUCGCAUACU | 48 | 11.7 | – | –
ACAUGAGGAUCACCCAUGUAGUGGCACGAUACCAGCUGAUCCCGUGGCCCUUGGCAGCGUCCGGUGUGGUCUGCCGGGAUGGAGC | 23.7 | 28.4 | – | –
GAGCUGAUGUAGGGCGGAUAUCCGUGAGAUACCAGUACAGAAAUGUACCCUUGGCAGCUCUUCCUUACAUGAGGAUCACCCAUGU | – | – | 19.4 | 36.1
UAUAUAUAUAUGGAUACCAGCAGAGAAAACGUUUAUCCUAACAUGAGGAUCACCCAUGUAUGCCCUUGGCAGCUGUAUAUAUAUA | – | – | 24.9 | 32.4
ACGUCAUGGAGAACGUGACGACUUAUCGAUACCAGCGAUUGAGAGCGCCCUUGGCAGCGAACAUGAGGAUCACCCAUGUCAAGGG | 29.7 | 42.1 | – | –
GCACCAGGUACGGAUACCAGCUGCCAGCGUUACAUGAGGAUCACCCAUGUGAUCUGAUAUAGCCCUUGGCAGCUGUACCUGGUGC | 110 | 865 | – | –
